Test results: ChEMBL document CHEMBL4196023, “Cyclic peptide inhibitors of lysine-specific demethylase 1 with improved potency identified by alanine scanning mutagenesis” (Eur J Med Chem, 2018)
pIC50: −log10 of the molar value. Activity calls are given as the source filed them. The calls are words filed in the database; no cut-off is given here. Positions of bridges follow the written chain, without caps; N, C: chain ends. Residues, ends and D or L forms follow the SMILES beside them. *: point of attachment. Decanoyl = CCCCCCCCCC(=O)*

What was measured:
Calu-6 [1] = assay: Inhibition of cell proliferation in human Calu6 cells at 50 uM after 72 hrs by MTS assay relative to control; assay type: functional; conditions: Calu-6, 72 h
K562 [2] = assay: Antiproliferative activity against human K562 cells after 72 hrs by MTS assay; assay type: functional, cell-based; conditions: K562, 72 h
[3] = biological target: Lysine-specific histone demethylase 1A (Homo sapiens) (UniProt O60341); assay: Inhibition of LSD1 in human K562 cells assessed as increase in H3K4me2 expression at 10 uM after 48 hrs by Western lot analysis relative to control; assay type: cell-based
Calu-6 [4] = assay: Antiproliferative activity against human Calu6 cells after 72 hrs by MTS assay; assay type: functional, cell-based; conditions: Calu-6, 72 h
K562 [5] = assay: Antiproliferative activity against human K562 cells assessed as cell death at 50 uM after 72 hrs by MTS assay relative to control; assay type: functional
MCF7 = assay: Antiproliferative activity against human MCF7 cells after 72 hrs by MTS assay; assay type: functional, cell-based; conditions: MCF7, 72 h
Calu-6 [6] = assay: Inhibition of cell proliferation in human Calu6 cells up to 1 uM after 72 hrs by MTS assay; assay type: functional, cell-based
How it was run: (§1)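 Calu-6 cells grown in EMEM with 10% FBS. Seeded at 2,000 cells/well and attached for one day, then treated 72 h at 37°C, 5% CO2. MTS added for 2 h and absorbance read at 490 nm minus 690 nm. % cell death calculated against untreated control. Mean of 3 determinations ± S.E.M.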

[7] = biological target: LSD1/CoREST complex (Homo sapiens) (UniProt O60341+Q9UKL0); assay: Inhibition of recombinant human LSD1/CoREST at 500 nM preincubated for 5 mins followed by ART-(N,N-dimethyl-K)-QTARKSTGGKAPRKQLA substrate addition measured after 25 mins by fluorescence assay relative to control
Sequence of LSD1/CoREST complex (Homo sapiens) (Q9UKL0 whole entry, looked up, other chains not shown): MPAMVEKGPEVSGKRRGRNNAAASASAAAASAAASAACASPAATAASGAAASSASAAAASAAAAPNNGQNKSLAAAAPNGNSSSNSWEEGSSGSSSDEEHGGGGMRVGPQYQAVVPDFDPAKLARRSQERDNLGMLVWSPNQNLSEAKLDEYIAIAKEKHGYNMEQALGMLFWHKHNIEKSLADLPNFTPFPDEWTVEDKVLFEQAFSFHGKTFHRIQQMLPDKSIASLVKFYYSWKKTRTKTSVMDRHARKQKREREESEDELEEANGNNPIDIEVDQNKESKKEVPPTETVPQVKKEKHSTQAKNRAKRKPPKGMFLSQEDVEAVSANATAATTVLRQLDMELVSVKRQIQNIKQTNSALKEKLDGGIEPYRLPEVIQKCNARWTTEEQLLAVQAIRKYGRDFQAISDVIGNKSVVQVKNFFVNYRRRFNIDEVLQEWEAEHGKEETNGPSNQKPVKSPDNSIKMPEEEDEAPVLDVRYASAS

Calu-6 [8] = assay: Inhibition of cell proliferation in human Calu6 cells at 100 uM after 72 hrs by MTS assay; assay type: functional, cell-based; how it was run: as §1
K562 [9] = assay: Antiproliferative activity against human K562 cells assessed as cell death at 100 uM after 72 hrs by MTS assay relative to control; assay type: functional
K562 [10] = assay: Antiproliferative activity against human K562 cells assessed as cell death at 1 uM after 72 hrs by MTS assay relative to control; assay type: functional
[11] = biological target: Lysine-specific histone demethylase 1A (Homo sapiens) (UniProt O60341); assay: Inhibition of LSD1 in human NCI-H526 cells assessed as increase in H3K4me2 marks at promoter of IGFBP2 at 100 uM after 48 hrs by ChIP-qPCr method; assay type: cell-based
How it was run: (§2)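 NCI-H526 small cell lung carcinoma cells treated 48 h at 100 µM alongside an untreated control. Cells formaldehyde cross-linked, nuclei sonicated and chromatin enzymatically digested. IP with H3K4me2 antibody (normal rabbit IgG as negative control) on protein G magnetic beads. Purified DNA quantified by TaqMan qPCR at promoter regions; fold change by comparative CT (Livak). SD from three qPCR wells.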

[12] = biological target: Lysine-specific histone demethylase 1A (Homo sapiens) (UniProt O60341); assay: Inhibition of LSD1 in human NCI-H526 cells assessed as increase in H3K4me2 marks at promoter of FEZ1 at 100 uM after 48 hrs by ChIP-qPCr method; assay type: cell-based; how it was run: as §2
[13] = biological target: Lysine-specific histone demethylase 1A (Homo sapiens) (UniProt O60341); assay: Inhibition of LSD1 in human Calu6 cells assessed as increase in H3K4me2 expression at 10 uM after 48 hrs by Western lot analysis relative to control; assay type: cell-based
[14] = biological target: Lysine-specific histone demethylase 1A (Homo sapiens) (UniProt O60341); assay: Inhibition of LSD1 in human K562 cells assessed as increase in H3K4me2 expression after 48 hrs by Western lot analysis

Compound | pIC50 (K562 [2]) | fold change (FC) [3] | pIC50 (Calu-6 [4]) | pIC50 (MCF7) | inhibition (Calu-6 [6]) | inhibition [7] [%] | inhibition (Calu-6 [8]) | Activity (K562 [9]) [%] | Activity (K562 [10]) [%] | inhibition [11] | inhibition [12] | also measured
N=C(NCCCNCCCCCCCNCCCNC(=N)NC(=N)NCCC(c1ccccc1)c1ccccc1)NC(=N)NCCC(c1ccccc1)c1ccccc1 | 5.37 | 2 to 17 | 5.20 to 5.80 | 5.29 to 5.60 |  |  |  |  |  |  |  | inhibition at 50 µM (Calu-6 [1]): 83%; Activity (K562 [5]): 88%
CSCC[C@H](NC(=O)[C@H](C)NC(=O)[C@H](CCCNC(=N)N)NC(=O)[C@H](C)N)C(=O)N[C@H]1CCCCNC(=O)CC[C@@H](C(N)=O)NC(=O)[C@H](CCCCN)NC(=O)[C@H](CCCNC(=N)N)NC(=O)[C@H](C)NC(=O)[C@H]([C@@H](C)O)NC1=O (H-ARAMKTARKE-NH2; lactam 5-10) |  |  |  |  | inactive | 59.8 | inactive |  |  |  |  | 
CSCC[C@H](NC(=O)[C@@H](NC(=O)[C@H](CCCNC(=N)N)NC(=O)[C@H](C)N)[C@@H](C)O)C(=O)N[C@H]1CCCCNC(=O)CC[C@@H](C(=O)N[C@H](C(=O)NCC(=O)NCC(=O)N[C@@H](C)C(=O)N[C@@H](C)C(=O)N2CCC[C@H]2C(=O)N[C@@H](CCCNC(=N)N)C(=O)N[C@@H](CCCCN)C(=O)N[C@@H](CCC(N)=O)C(=O)N[C@@H](CC(C)C)C(=O)N[C@@H](C)C(N)=O)[C@@H](C)O)NC(=O)[C@H](CCCCN)NC(=O)[C@H](CCCNC(=N)N)NC(=O)[C@H](C)NC(=O)[C@H]([C@@H](C)O)NC1=O (H-ARTMKTARKETGGAAPRKQLA-NH2; lactam 5-10) | 3.70 |  | 3.80 | 3.81 |  |  |  |  |  |  |  | 
CSCC[C@H](NC(=O)[C@H](C)NC(=O)[C@H](CCCNC(=N)N)NC(=O)[C@H](C)N)C(=O)N[C@H]1CCCCNC(=O)CC[C@@H](C(=O)N[C@H](C(=O)NCC(N)=O)[C@@H](C)O)NC(=O)[C@H](CCCCN)NC(=O)[C@H](CCCNC(=N)N)NC(=O)[C@H](C)NC(=O)[C@H]([C@@H](C)O)NC1=O (H-ARAMKTARKETG-NH2; lactam 5-10) |  |  |  |  | inactive | 67.3 | inactive | 18 | 90 |  |  | 
CSCC[C@H](NC(=O)[C@@H](NC(=O)[C@H](CCCNC(=N)N)NC(=O)[C@H](C)N)[C@@H](C)O)C(=O)N[C@H]1CCCCNC(=O)CC[C@@H](C(=O)N[C@H](C(=O)NCC(=O)NCC(=O)N[C@@H](CCCCN)C(=O)N[C@@H](C)C(=O)N2CCC[C@H]2C(=O)N[C@@H](CCCNC(=N)N)C(=O)N[C@@H](CCCCN)C(=O)N[C@@H](CCC(N)=O)C(=O)N[C@@H](CC(C)C)C(=O)N[C@@H](C)C(N)=O)[C@@H](C)O)NC(=O)[C@H](CCCCN)NC(=O)[C@H](CCCNC(=N)N)NC(=O)[C@H](C)NC(=O)[C@H](C)NC1=O (H-ARTMKAARKETGGKAPRKQLA-NH2; lactam 5-10) | 5.09 |  | 4.03 | 3.81 |  |  |  |  |  |  |  | 
CSCC[C@H](NC(=O)[C@H](C)NC(=O)[C@H](CCCNC(=N)N)NC(=O)[C@H](C)N)C(=O)N[C@H]1CCCCNC(=O)CC[C@@H](C(=O)N[C@H](C(=O)NCC(=O)NCC(=O)N[C@@H](CCCCN)C(=O)N[C@@H](C)C(=O)N2CCC[C@H]2C(=O)N[C@@H](CCCNC(=N)N)C(=O)N[C@@H](CCCCN)C(N)=O)[C@@H](C)O)NC(=O)[C@H](CCCCN)NC(=O)[C@H](CCCNC(=N)N)NC(=O)[C@H](C)NC(=O)[C@H]([C@@H](C)O)NC1=O (H-ARAMKTARKETGGKAPRK-NH2; lactam 5-10) |  |  |  |  | inactive | 98 | inactive | 9.5 | 59 |  |  | 
c1ccc([C@@H]2C[C@H]2NC2CCNCC2)cc1 (relative stereo) |  |  |  |  |  |  |  |  |  | Active | Active | 
CSCC[C@H](NC(=O)[C@H](C)NC(=O)[C@H](CCCNC(=N)N)NC(=O)[C@H](C)N)C(=O)N[C@H]1CCCCNC(=O)CC[C@@H](C(=O)N[C@H](C(=O)NCC(=O)NCC(=O)N[C@@H](CCCCN)C(=O)N[C@@H](C)C(N)=O)[C@@H](C)O)NC(=O)[C@H](CCCCN)NC(=O)[C@H](CCCNC(=N)N)NC(=O)[C@H](C)NC(=O)[C@H]([C@@H](C)O)NC1=O (H-ARAMKTARKETGGKA-NH2; lactam 5-10) |  |  |  |  | inactive | 73.4 | inactive | 11 | 53 |  |  | 
CCCCCCCCCC(=O)NCCCC[C@H](NC(=O)[C@H](C)NC(=O)[C@H](CC(C)C)NC(=O)[C@H](CCC(N)=O)NC(=O)[C@H](CCCCN)NC(=O)[C@H](CCCNC(=N)N)NC(=O)[C@@H]1CCCN1C(=O)[C@H](C)NC(=O)[C@H](CCCCN)NC(=O)CNC(=O)CNC(=O)[C@@H](NC(=O)[C@@H]1CCC(=O)NCCCC[C@H](NC(=O)[C@H](CCSC)NC(=O)[C@@H](NC(=O)[C@H](CCCNC(=N)N)NC(=O)[C@H](C)N)[C@@H](C)O)C(=O)N[C@@H]([C@@H](C)O)C(=O)N[C@@H](C)C(=O)N[C@@H](CCCNC(=N)N)C(=O)N[C@@H](CCCCN)C(=O)N1)[C@@H](C)O)C(N)=O |  | 17.6 | 4.03 | 4.44 |  |  |  |  |  | Active | Active | Activity [13]: inactive
CCCCCCCCCC(=O)NCCCC[C@H](NC(=O)[C@H](C)NC(=O)[C@H](CC(C)C)NC(=O)[C@H](CCC(N)=O)NC(=O)[C@H](CCCCN)NC(=O)[C@H](CCCNC(=N)N)NC(=O)[C@@H]1CCCN1C(=O)[C@H](C)NC(=O)[C@H](CCCCN)NC(=O)CNC(=O)CNC(=O)[C@@H](NC(=O)[C@@H]1CCC(=O)NCCCC[C@H](NC(=O)[C@H](CCSC)NC(=O)[C@H](C)NC(=O)[C@H](CCCNC(=N)N)NC(=O)[C@H](C)N)C(=O)N[C@@H]([C@@H](C)O)C(=O)N[C@@H](C)C(=O)N[C@@H](CCCNC(=N)N)C(=O)N[C@@H](CCCCN)C(=O)N1)[C@@H](C)O)C(N)=O (H-ARAMKTARKETGGKAPRKQLAK(Decanoyl)-NH2; lactam 5-10) | 4.02 | 2 to 17 | 4.40 | 4.55 |  |  |  |  |  | Active | Active | inhibition [14]: Dose-dependent effect
